Results taken from ChEMBL document CHEMBL3112420, “Discovery of 8-cyclopentyl-2-[4-(4-methyl-piperazin-1-yl)-phenylamino]-7-oxo-7,8-dihydro-pyrido[2,3-d]pyrimidine-6-carbonitrile (7x) as a potent inhibitor of cyclin-dependent kinase 4 (CDK4) and AMPK-related kinase 5 (ARK5)” (J Med Chem, 2014).
Active and inactive are the calls of the source. No cut-off for these calls is given here.

Assays:
K562 = assay: Cytotoxicity against human K562 cells after 96 hrs by Cell-Titer Blue assay; assay type: functional, cell-based; conditions: K562, 96 h
DU-145 = assay: Cytotoxicity against human DU145 cells after 96 hrs by Cell-Titer Blue assay; assay type: functional, cell-based; conditions: DU-145, 96 h
MDA-MB-231 [1] = assay: Cell cycle arrest in human MDA-MB-231 cells assessed as accumulation at sub-G1 phase at 0.5 to 1 uM after 48 hrs by propidium iodide staining-based flow cytometric analysis; assay type: functional
[2] = target: Phosphatidylinositol 4,5-bisphosphate 3-kinase catalytic subunit delta isoform (Homo sapiens, UniProt O00329); assay: Inhibition of PI3Kdelta (unknown origin)
MDA-MB-231 [3] = assay: Induction of apoptosis in human MDA-MB-231 cells assessed as PARP cleavage at 1 to 10 uM after 24 hrs by Western blotting analysis; assay type: functional, cell-based
[4] = target: NUAK family SNF1-like kinase 1 (Homo sapiens, UniProt O60285); assay: Inhibition of ARK5 (unknown origin)
MCF7 [5] = assay: Cell cycle arrest in human MCF7 cells assessed as accumulation at G1 phase at 0.5 to 1 uM after 24 hrs by propidium iodide staining-based flow cytometric analysis; assay type: functional
Outline: (§1)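 Cells plated at 1.0 × 10^6 per dish, then treated 24 h later with increasing concentrations for 24 h. Floating and adherent cells were pooled, PBS-washed and fixed in ice-cold 70% ethanol for at least 24 h. They were then stained with propidium iodide plus RNase A for 30 min at 37 °C. Percentage of cells in each phase was read by flow cytometry.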

MCF7 [6] = assay: Induction of apoptosis in human MCF7 cells assessed as PARP cleavage at 1 to 10 uM after 24 hrs by Western blotting analysis; assay type: functional, cell-based
MDA-MB-231 [7] = assay: Cell cycle arrest in human MDA-MB-231 cells assessed as accumulation at G1 phase at 0.5 to 1 uM after 24 hrs by propidium iodide staining-based flow cytometric analysis; assay type: functional; outline: as §1
[8] = target: T1, Cyclin-dependent kinase 4/cyclin D1 (Homo sapiens) (UniProt P11802+P24385); assay: Inhibition of recombinant CDK4/cyclinD1 in human MDA-MB-231 cells assessed as inhibition of retinoblastoma phosphorylation at Ser780 at 0.5 to 5 uM after 24 hrs by Western blotting analysis; assay type: cell-based
Outline: (§2)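 Breast carcinoma cells were given increasing concentrations for 24 h. Total lysates (100 μg, 10% SDS-PAGE) were immunoblotted with antibodies against Ser780-phosphorylated and non-phosphorylated RB. Bands were read on an infrared scanning system.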

[9] = target: T1, Cyclin-dependent kinase 4/cyclin D1 (Homo sapiens); assay: Inhibition of recombinant CDK4/cyclinD1 in human MCF7 cells assessed as inhibition of retinoblastoma phosphorylation at Ser780 at 0.5 to 5 uM after 24 hrs by Western blotting analysis; assay type: cell-based; outline: as §2
MCF7 [10] = assay: Cell cycle arrest in human MCF7 cells assessed as accumulation at sub-G1 phase at 0.5 to 1 uM after 48 hrs by propidium iodide staining-based flow cytometric analysis; assay type: functional
[11] = target: Cyclin-dependent kinase 2/cyclin E1 (Homo sapiens, UniProt P24941); assay: Inhibition of CDK2/cyclinE (unknown origin); assay type: protein-complex assay
[12] = target: Cyclin-dependent kinase 1/cyclin B1 (Homo sapiens, UniProt P06493); assay: Inhibition of CDK1/cyclinB (unknown origin); assay type: protein-complex assay
Cyclin-dependent kinase 1/cyclin B1, sequence (P06493 whole entry): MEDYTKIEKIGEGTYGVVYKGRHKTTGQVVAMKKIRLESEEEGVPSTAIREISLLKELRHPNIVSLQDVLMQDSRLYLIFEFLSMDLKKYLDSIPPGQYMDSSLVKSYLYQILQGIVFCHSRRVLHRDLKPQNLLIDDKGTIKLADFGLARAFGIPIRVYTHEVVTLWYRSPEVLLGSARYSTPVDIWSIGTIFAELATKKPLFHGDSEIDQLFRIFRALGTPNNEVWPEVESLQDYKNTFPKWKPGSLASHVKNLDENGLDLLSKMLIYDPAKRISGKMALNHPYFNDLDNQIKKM
Cyclin-dependent kinase 1/cyclin B1, sequence (P14635 whole entry, further chain): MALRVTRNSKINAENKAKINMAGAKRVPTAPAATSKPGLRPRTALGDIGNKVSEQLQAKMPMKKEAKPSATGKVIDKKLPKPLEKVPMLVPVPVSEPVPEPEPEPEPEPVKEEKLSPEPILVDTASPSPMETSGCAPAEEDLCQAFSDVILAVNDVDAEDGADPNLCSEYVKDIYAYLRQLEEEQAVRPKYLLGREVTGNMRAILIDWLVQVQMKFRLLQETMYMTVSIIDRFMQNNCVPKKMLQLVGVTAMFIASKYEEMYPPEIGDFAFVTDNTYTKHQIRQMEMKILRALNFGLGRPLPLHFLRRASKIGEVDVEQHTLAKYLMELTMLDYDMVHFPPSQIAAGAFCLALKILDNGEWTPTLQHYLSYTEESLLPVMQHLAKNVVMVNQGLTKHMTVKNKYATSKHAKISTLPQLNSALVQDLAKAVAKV

Phosphatidylinositol 4,5-bisphosphate 3-kinase catalytic subunit delta isoform, sequence (O00329 whole entry, canonical isoform): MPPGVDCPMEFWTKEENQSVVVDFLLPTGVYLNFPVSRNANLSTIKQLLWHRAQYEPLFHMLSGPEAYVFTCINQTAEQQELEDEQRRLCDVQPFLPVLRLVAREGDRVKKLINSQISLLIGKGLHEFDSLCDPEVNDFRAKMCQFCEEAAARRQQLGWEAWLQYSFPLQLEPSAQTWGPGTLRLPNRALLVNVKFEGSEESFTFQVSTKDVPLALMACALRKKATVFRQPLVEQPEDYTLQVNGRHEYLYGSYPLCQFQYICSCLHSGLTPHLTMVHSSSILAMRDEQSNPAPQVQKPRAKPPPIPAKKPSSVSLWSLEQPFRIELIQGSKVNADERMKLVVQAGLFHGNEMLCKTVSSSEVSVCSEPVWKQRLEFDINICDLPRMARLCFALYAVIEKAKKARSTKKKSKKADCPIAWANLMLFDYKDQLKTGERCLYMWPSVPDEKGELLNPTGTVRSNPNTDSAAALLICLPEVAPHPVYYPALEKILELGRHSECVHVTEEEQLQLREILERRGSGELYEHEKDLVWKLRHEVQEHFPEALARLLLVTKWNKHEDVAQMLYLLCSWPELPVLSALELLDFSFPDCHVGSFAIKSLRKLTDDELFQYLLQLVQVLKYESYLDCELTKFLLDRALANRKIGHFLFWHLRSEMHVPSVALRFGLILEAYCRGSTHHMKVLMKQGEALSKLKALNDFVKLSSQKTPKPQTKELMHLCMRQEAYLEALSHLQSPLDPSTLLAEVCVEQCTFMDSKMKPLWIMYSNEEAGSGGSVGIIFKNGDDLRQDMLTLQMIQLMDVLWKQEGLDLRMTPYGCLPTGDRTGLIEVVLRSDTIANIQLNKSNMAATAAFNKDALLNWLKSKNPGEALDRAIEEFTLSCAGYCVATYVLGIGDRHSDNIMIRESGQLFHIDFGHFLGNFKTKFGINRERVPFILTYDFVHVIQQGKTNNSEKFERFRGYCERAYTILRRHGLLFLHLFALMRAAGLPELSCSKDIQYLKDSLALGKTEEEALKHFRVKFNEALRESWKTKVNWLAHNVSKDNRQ
NUAK family SNF1-like kinase 1, sequence (O60285 whole entry): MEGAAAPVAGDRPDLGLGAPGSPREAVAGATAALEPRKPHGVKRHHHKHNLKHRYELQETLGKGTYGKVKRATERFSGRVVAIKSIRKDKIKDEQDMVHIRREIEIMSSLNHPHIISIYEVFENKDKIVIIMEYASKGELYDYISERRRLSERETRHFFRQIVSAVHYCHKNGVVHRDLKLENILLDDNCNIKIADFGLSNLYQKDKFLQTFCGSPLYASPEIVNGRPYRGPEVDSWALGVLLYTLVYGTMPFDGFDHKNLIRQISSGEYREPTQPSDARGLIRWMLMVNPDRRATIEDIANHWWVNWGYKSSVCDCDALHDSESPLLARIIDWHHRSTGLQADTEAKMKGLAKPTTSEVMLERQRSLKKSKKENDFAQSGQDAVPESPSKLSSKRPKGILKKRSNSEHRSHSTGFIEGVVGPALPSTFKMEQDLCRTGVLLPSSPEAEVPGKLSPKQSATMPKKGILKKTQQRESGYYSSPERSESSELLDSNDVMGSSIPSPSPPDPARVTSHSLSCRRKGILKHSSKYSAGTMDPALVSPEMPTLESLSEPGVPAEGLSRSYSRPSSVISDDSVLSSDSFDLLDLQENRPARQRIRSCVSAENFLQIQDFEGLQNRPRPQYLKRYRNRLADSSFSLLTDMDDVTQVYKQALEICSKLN

Row | Structure (SMILES) | IC50 (K562) [µM] | IC50 (DU-145) [µM] | further results
1 | N#Cc1cc2cnc(Nc3ccc(N4CCOCC4)cc3)nc2n(C2CCCC2)c1=O | 5 | 15 | 
2 | CC(=O)c1c(C)c2cnc(Nc3ccc(N4CCNCC4)cn3)nc2n(C2CCCC2)c1=O [PALBOCICLIB] | 2 | 7.5 | Activity (MDA-MB-231 [1]): inactive; IC50 [2]: > 10 µM; Activity (MDA-MB-231 [3]): inactive; IC50 [4]: > 5 µM; Activity (MCF7 [5]): Active; Activity (MCF7 [6]): inactive; Activity (MDA-MB-231 [7]): Active; inhibition [8]: Active; inhibition [9]: Active; Activity (MCF7 [10]): inactive
3 | COc1cc(Nc2ncc3cc(C#N)c(=O)n(C4CCCC4)c3n2)cc(OC)c1 | 15 | 15 | 
4 | N#Cc1cc2cnc(Nc3cccc4cccnc34)nc2n(C2CCCC2)c1=O | 1 | 1 | 
5 | COc1ccc2cc(Nc3ncc4cc(C#N)c(=O)n(C5CCCC5)c4n3)ccc2n1 | 0.25 | 3 | 
6 | CN1CCN(c2ccc(Nc3ncc4cc(C(=O)Nc5ccc(F)cc5)c(=O)n(C5CCCC5)c4n3)cc2)CC1 | 15 | 30 | 
7 | N#Cc1ccnc(Nc2ncc3cc(C#N)c(=O)n(C4CCCC4)c3n2)c1 | 5 | 30 | 
8 | COc1cccc(Nc2ncc3cc(C#N)c(=O)n(C4CCCC4)c3n2)c1 | 5 | 0.5 | 
9 | COc1ccc(Nc2ncc3cc(C#N)c(=O)n(C4CCCC4)c3n2)c(OC)c1 | 15 | 15 | 
10 | CN1CCN(c2ccc(Nc3ncc4cc([N+](=O)[O-])c(=O)n(C5CCCC5)c4n3)cc2)CC1 | 0.75 | 2.5 | 
11 | CCCCCn1c(=O)c(C#N)cc2cnc(Nc3ccc(N4CCN(C)CC4)cc3)nc21 | 0.75 | 1.5 | 
12 | N#Cc1cc2cnc(Nc3cccc4[nH]ccc34)nc2n(C2CCCC2)c1=O | 30 | 15 | 
13 | CN1CCN(c2ccc(Nc3ncc4cc(C(=O)Nc5ccc(Cl)cc5)c(=O)n(C5CCCC5)c4n3)cc2)CC1 | 5 | 30 | 
14 | N#Cc1cc2cnc(Nc3ccccn3)nc2n(C2CCCC2)c1=O | 0.5 | 3 | 
15 | CN1CCN(c2ccc(Nc3ncc4cc(C#N)c(=O)n(C5CC5)c4n3)cc2)CC1 | 2.5 | 2.5 | 
16 | COc1ccc(CS(=O)(=O)c2cc3cnc(Nc4ccc(N5CCN(C)CC5)cc4)nc3n(C3CCCC3)c2=O)cc1[N+](=O)[O-] | 2 | 5 | 
17 | N#Cc1cc2cnc(Nc3ccc(N4CCOCC4)cn3)nc2n(C2CCCC2)c1=O | 5 | 15 | 
18 | CN1CCN(c2ccc(Nc3ncc4cc(S(=O)(=O)Cc5ccc(Cl)cc5)c(=O)n(C5CCCC5)c4n3)cc2)CC1 | 10 | 75 | 
19 | CN1CCN(c2ccc(Nc3ncc4cc(C#N)c(=O)n(C)c4n3)cc2)CC1 | 75 | 75 | 
20 | COc1ccccc1Nc1ncc2cc(C#N)c(=O)n(C3CCCC3)c2n1 | 15 | 30 | 
21 | CC(=O)N(c1ccc(N2CCN(C)CC2)cc1)c1ncc2cc(C#N)c(=O)n(C3CCCC3)c2n1 | 0.75 | 5 | 
22 | CN1CCN(c2ccc(Nc3ncc4cc(S(=O)(=O)c5ccccc5)c(=O)n(C5CCCC5)c4n3)cc2)CC1 | 30 | 75 | 
23 | N#Cc1ccc(Nc2ncc3cc(C#N)c(=O)n(C4CCCC4)c3n2)cc1 | 75 | 5 | 

Row | Structure (SMILES) | IC50 (K562) [µM] | IC50 (DU-145) [µM] | further results
24 | COc1ccc(Nc2ncc3cc(C#N)c(=O)n(C4CCCC4)c3n2)cc1 | 75 | 25 | 
25 | CCn1c(=O)c(C#N)cc2cnc(Nc3ccc(N4CCN(C)CC4)cc3)nc21 | 0.75 | 1.5 | 
26 | CN1CCN(c2ccc(Nc3ncc4cc(S(=O)(=O)c5ccc(Cl)cc5)c(=O)n(C5CCCC5)c4n3)cc2)CC1 | 5 | 15 | 
27 | CCCn1c(=O)c(C#N)cc2cnc(Nc3ccc(N4CCN(C)CC4)cc3)nc21 | 5 | 15 | 
28 | CN1CCN(c2ccc(N(C(=O)c3ccc(C(F)(F)F)cc3)c3ncc4cc(C#N)c(=O)n(C5CCCC5)c4n3)cc2)CC1 | 0.5 | 1 | 
29 | N#Cc1cc2cnc(NCc3ccccc3)nc2n(C2CCCC2)c1=O | 100 | 75 | 
30 | N#Cc1cc2cnc(Nc3cnc4ccccc4c3)nc2n(C2CCCC2)c1=O | 5 | 5 | 
31 | N#Cc1cc2cnc(Nc3ccc(Cl)cc3)nc2n(C2CCCC2)c1=O | 30 | 30 | 
32 | N#Cc1cc2cnc(Nc3ccccc3O)nc2n(C2CCCC2)c1=O | 15 | 15 | 
33 | CN1CCN(c2ccc(Nc3ncc4cc(C#N)c(=O)n(C5CCCC5)c4n3)nc2)CC1 | 5 | 15 | 
34 | N#Cc1cc2cnc(Nc3ccc4[nH]ccc4c3)nc2n(C2CCCC2)c1=O | 5 | 5 | 
35 | COc1ccc(CS(=O)(=O)c2cc3cnc(Nc4ccc(N5CCN(C)CC5)cc4)nc3n(C3CCCC3)c2=O)cc1O | 2 | 2 | 
36 | COc1cc(Nc2ncc3cc(C#N)c(=O)n(C4CCCC4)c3n2)cc(OC)c1OC | 2.5 | 5 | 
37 | CN1CCN(c2ccc(Nc3ncc4cc(C#N)c(=O)[nH]c4n3)cc2)CC1 | 30 | 30 | 
38 | CCCCn1c(=O)c(C#N)cc2cnc(Nc3ccc(N4CCN(C)CC4)cc3)nc21 | 0.75 | 0.75 | 
39 | N#Cc1cc2cnc(N3CCN(c4ccc(C(F)(F)F)cn4)CC3)nc2n(C2CCCC2)c1=O | 30 | 100 | 
40 | CN1CCN(c2ccc(Nc3ncc4cc(S(C)(=O)=O)c(=O)n(C5CCCC5)c4n3)cc2)CC1 | 5 | 5 | 
41 | COc1ccc(F)cc1Nc1ncc2cc(C#N)c(=O)n(C3CCCC3)c2n1 | 75 | 75 | 
42 | CC(C)n1c(=O)c(C#N)cc2cnc(Nc3ccc(N4CCN(C)CC4)cc3)nc21 | 2.5 | 2.5 | 
43 | COc1ccc(Nc2ncc3cc(C#N)c(=O)n(C4CCCC4)c3n2)cc1OC | 2 | 5 | 
44 | Nc1ccc2c(=S)c3ccccc3[nH]c2c1 |  |  | IC50 [11]: > 100 µM; IC50 [12]: > 100 µM
45 | CN1CCN(c2ccc(Nc3ncc4cc(C#N)c(=O)n(C5CCCCC5)c4n3)cc2)CC1 | 1.5 | 50 | 
